According to ChEMBL document CHEMBL1144184, “Preparation and biological evaluation of 5-substituted retinoic acids” (2008):
Activity calls are given as the source filed them. The rule behind the calls is not given here.

Tests used:
HL-60 [1] = assay: Induction of human HL-60 cell differentiation assessed as cell surface CD11b antigen expression measured as mean fluorescence index at 0.0001 uM to 1 uM after 3 days by FACS relative to ATRA; type: functional
How it was run: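 Thymidine-synchronized HL-60 cells, 10⁵ cells/well, cultured 3 days with retinoids (10^-10–10^-6 M) in RPMI-1640. CD11b surface expression quantified by flow cytometry (excitation 490 nm, emission 520 nm), 10⁴ cells counted per treatment. Readout is mean fluorescence index (% fluorescent cells × mean intensity), normalized to ATRA values.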

HL-60 [2] = assay: Antiproliferative activity against human HL-60 cells assessed as cell cycle distribution at 0.0001 uM to 1 uM after 3 days by FACS relative to ATRA; type: functional
How it was run: (§1)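 HL-60 cells (RPMI-1640, 10% dextran-coated charcoal-treated FCS, kanamycin; S-phase synchronized twice with 2.5 mM thymidine) seeded 10⁵ cells/well and exposed to retinoids for 3 days at 37 °C, 5% CO₂. Cells permeabilized with 0.2% Triton-X plus RNase (37 °C, 1 h), stained with propidium iodide (4 °C, 20 min), and cell cycle phases quantified by flow cytometry (488 nm argon laser).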

HL-60 [3] = assay: Induction of apoptosis in human HL-60 cells assessed as DNA fragmentation by agarose gel electrophoresis; type: functional, cell-based
How it was run: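 HL-60 cells exposed to increasing retinoid concentrations. DNA isolated from each culture, run on a 2% agarose gel, stained with ethidium bromide and viewed under UV. Laddering scored as positive or negative.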

HL-60 [4] = assay: Cell cycle arrest in human HL-60 cells assessed as accumulation at G0/G1 phase at 10 pM to 1 uM by FACS; type: functional, cell-based; how it was run: as §1
[5] = biological target: T1, Retinoic acid receptor beta (Homo sapiens) (UniProt P10826); assay: Increase in transcriptional activity of human RARbeta receptor expressed in human MG63 cells co-transfected with pGL3-RARE at 1 uM by luciferase reporter gene assay relative to ATRA; type: cell-based; details: MG-63, in the assay text read “relative to control” for “relative to ATRA”
T1 sequence (whole entry): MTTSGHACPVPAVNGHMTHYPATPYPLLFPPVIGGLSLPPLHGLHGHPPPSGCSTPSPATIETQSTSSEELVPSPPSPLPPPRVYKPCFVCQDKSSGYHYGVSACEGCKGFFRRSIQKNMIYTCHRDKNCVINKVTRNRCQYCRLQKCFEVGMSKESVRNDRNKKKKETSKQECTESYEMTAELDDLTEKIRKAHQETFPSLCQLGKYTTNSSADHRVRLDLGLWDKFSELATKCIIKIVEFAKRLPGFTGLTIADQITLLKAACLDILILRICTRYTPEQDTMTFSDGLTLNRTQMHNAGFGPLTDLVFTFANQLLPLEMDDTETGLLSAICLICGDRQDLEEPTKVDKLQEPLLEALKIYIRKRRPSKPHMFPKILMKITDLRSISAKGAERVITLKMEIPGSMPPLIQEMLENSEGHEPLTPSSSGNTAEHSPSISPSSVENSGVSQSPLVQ
How it was run: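 MG-63 osteosarcoma cells in DMEM with 10% charcoal-stripped FCS were seeded 2 × 10⁵/well the day before transfection. Cotransfected (Tfx-50) with human RARβ promoter–RARE3-SV40-luciferase reporter and pRL-CMV control. Retinoids applied for 2 days at 10^-6 M. Firefly luciferase normalized to Sea Pansy luciferase, expressed as fold induction over control. At least three repeats, mean ± SE.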

CC(=C/C=C/C(C)=C/C(=O)O)/C=C/C1=C(Cc2ccccc2)CCCC1(C)C
Activity (HL-60 [1]): 6
Activity (HL-60 [2]): 11
Activity (HL-60 [3]): inactive

CC(/C=C/C1=C(CC(C)C)CCCC1(C)C)=C\C=C\C(C)=C\C(=O)O
Activity (HL-60 [1]): 310
Activity (HL-60 [2]): 35
Activity (HL-60 [3]): inactive
Activity (HL-60 [4]): Active
Activity [5]: Active

CCCCC1=C(/C=C/C(C)=C/C=C/C(C)=C/C(=O)O)C(C)(C)CCC1
Activity (HL-60 [1]): 129
Activity (HL-60 [2]): 193
Activity (HL-60 [3]): inactive
Activity (HL-60 [4]): Active
Activity [5]: Active

CC(=C/C=C/C(C)=C/C(=O)O)/C=C/C1=C(Cc2ccc3ccccc3c2)CCCC1(C)C
Activity (HL-60 [1]): <0.22
Activity (HL-60 [2]): <0.81
Activity (HL-60 [3]): inactive

CC(/C=C/C1=C(Cc2ccccc2)CCCC1(C)C)=C\C=C\C(C)=C\C(=O)O
Activity (HL-60 [1]): 2
Activity (HL-60 [2]): 2
Activity (HL-60 [3]): inactive
Activity (HL-60 [4]): Active
Activity [5]: Active

CCCCC1=C(/C=C/C(C)=C\C=C\C(C)=C\C(=O)O)C(C)(C)CCC1
Activity (HL-60 [1]): 9
Activity (HL-60 [2]): 14
Activity (HL-60 [3]): inactive

CC(=C/C=C/C(C)=C/C(=O)O)/C=C/C1=C(CC(C)C)CCCC1(C)C
Activity (HL-60 [1]): 10
Activity (HL-60 [2]): 16
Activity (HL-60 [3]): inactive

CC(/C=C/C1=C(Cc2ccc3ccccc3c2)CCCC1(C)C)=C\C=C\C(C)=C\C(=O)O
Activity (HL-60 [1]): <0.22
Activity (HL-60 [2]): <0.81
Activity (HL-60 [3]): inactive
Activity (HL-60 [4]): Active
Activity [5]: Active
